Compounds with a hit are over-represented: about 0.74% of the library has one in this group of screens.
G6PDH CS: inhibits Leuconostoc G6PDH, flagging false hits in G6PDH-based assays | inhibition, % at 5 µM | Purified L. mesenteroides G6PDH, diaphorase/resazurin coupled fluorescence, 45 min | 0.12% of 200,000 active; in the data active = inhibition above about 50%
HKDC1 inh: inhibitors of human hexokinase HKDC1; Q2TB90; recombinant HKDC1, G6PDH/diaphorase resazurin coupled fluorescence; inhibition, % at 20 µM; 0.16% of 340,000 active; AID 493160;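 active = inhibition above about 35% when tested at 20 µM, limit read from the data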;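 note: plate controls were DMSO wells with enzyme for no effect and DMSO wells lacking enzyme for full effect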
Target sequence (Q2TB90 whole entry, looked up): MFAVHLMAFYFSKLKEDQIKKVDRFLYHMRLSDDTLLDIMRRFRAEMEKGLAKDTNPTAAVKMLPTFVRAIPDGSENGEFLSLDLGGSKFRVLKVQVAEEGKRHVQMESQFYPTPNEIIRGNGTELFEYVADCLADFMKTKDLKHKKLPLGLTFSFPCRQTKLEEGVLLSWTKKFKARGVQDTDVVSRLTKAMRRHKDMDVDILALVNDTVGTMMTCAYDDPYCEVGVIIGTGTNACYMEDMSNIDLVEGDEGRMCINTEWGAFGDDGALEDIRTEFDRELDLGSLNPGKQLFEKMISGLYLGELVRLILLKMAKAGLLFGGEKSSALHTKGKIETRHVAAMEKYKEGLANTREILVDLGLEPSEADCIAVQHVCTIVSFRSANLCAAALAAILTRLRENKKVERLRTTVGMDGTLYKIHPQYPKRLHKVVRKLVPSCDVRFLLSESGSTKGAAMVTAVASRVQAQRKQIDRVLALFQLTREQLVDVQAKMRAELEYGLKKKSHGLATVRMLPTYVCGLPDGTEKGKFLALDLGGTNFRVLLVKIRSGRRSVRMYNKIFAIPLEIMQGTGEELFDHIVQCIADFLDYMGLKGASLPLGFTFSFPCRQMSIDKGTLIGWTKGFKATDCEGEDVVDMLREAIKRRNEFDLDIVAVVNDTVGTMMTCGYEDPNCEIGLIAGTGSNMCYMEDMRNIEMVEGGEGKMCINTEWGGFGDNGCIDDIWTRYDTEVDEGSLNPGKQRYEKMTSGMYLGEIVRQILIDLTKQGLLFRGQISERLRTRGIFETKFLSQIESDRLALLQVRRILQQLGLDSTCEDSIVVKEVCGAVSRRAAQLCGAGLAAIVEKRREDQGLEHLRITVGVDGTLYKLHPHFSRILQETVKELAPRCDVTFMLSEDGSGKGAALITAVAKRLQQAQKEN
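Assay system: recombinant HKDC1 hexokinase; detection: coupled resazurin fluorescence, excitation 525 nm, emission 613 nm; benchmarks: DMSO-plus-enzyme-mix negative control, buffer-substituted positive control; compound dosing: single 20 µM dose; schedule: 90 min at room temperature in dark; also added: glucose plus 1 mM ATP as hexokinase substrates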
Diaph act CS: diaphorase activation or chemical reduction counter-screen. Diaphorase/resazurin coupled assay, resorufin fluorescence, 16 min; stronger effect = higher value; 1 = vehicle wells, 0 = NADH-free wells. 0.005% of 190,000 active. activation factor at 20 µM;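 active = diaphorase activity raised at least twofold by the compound at 20 µM; inactive = activation factor below 2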
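Material: Purified diaphorase enzyme from Clostridium kluyveri | Buffer or medium: 50 mM HEPES pH 7.4 with 4.542 mM MgCl2, 0.005% Tween 20 | Times: 16 min enzyme reaction, ambient temperature | Signal: Red resorufin fluorescence at 544/590 nm excitation/emission | Measure: Increased resorufin signal from activators or reducing compounds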
Arbovirus anti: arbovirus infection inhibition | inhibition, % at 10 µM | arbovirus infection cell-based antiviral screen | 0.37% of 200,000 active; in the data active = inhibition above about 30%
Diaphorase inh: inhibits diaphorase or chemically oxidizes, flagging diaphorase assay artifacts; inhibition, % at 20 µM; 0.69% of 190,000 active; diaphorase resazurin-to-resorufin fluorescence, NADH, 16 min; bacterial (C. kluyveri) enzyme, not human;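 active = primary screen inhibition at 20 µM above a set limit, cut at about 50% in these data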;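 note: plate controls were DMSO with full reaction for no effect and wells lacking NADH for full effect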
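Test system: bacterial diaphorase enzyme (C. kluyveri); Quantity: 0.14 U/mL diaphorase, enzyme working solution; Times: reaction incubation of 16 min at room temperature; Measured by: fluorescence of resorufin formed from resazurin, Ex 544/Em 590 nm; Benchmarks: positive control minus NADH, DMSO neutral control.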
An asterisk follows results filed as active; · = no result given.

SMILES	G6PDH CS	HKDC1 inh	Diaph act CS	Arbovirus anti	Diaphorase inh
Cc1cc2nc(=O)c(/C=C3\C=Nc4ccccc43)c(N)n2o1	·	-5	·	·	·
O=S(=O)(c1ccc(Oc2ccc(Cl)cc2)c(S(=O)(=O)N2CCCCC2)c1)N1CCCCC1	3	-8	0.8	38*	21
COc1ccc(OC)c(-c2c3cc(O)c(=O)cc-3oc3cc(O)c(O)cc23)c1	32	34	0.1	-25	88*
COc1ccccc1N(C)S(=O)(=O)c1ccc(C(=O)N(C)Cc2ccc(OC(F)F)cc2)cc1	·	-1	·	·	·
CCOC(=O)c1c(C)oc2c1c(C=NCCC(=O)O)c(O)c1ccccc12	52*	13	0.3	-11	71*
COc1ccc(C(=O)CSc2nnc(-c3ccco3)c(-c3ccco3)n2)cc1	19	6	0.4	-7	62*
COc1ccc(/C=N/NC(=O)c2nn(-c3ccc(Cl)cc3)c(=O)c3c(N)scc23)cc1	12	16	0.5	-10	50*
CCOc1ccc(C(C)=O)cc1COC(=O)c1ccccc1C(=O)N(C)Cc1ccccc1	·	-6	·	·	·
C=Cn1cc[n+](CC(=O)c2ccc(C)cc2)c1	11	0	1.1	3	-8
Cc1ccc(CN(Cc2cc3cc4c(cc3[nH]c2=O)OCCO4)Cc2nnnn2Cc2ccco2)cc1	19	22	0.4	-18	58*
O=C(c1cc(COc2ccc(F)cc2Cl)on1)N1CCC(c2ccncc2)CC1	10	-6	0.3	-7	68*
O=C(CSc1n[nH]c(-c2ccncc2)n1)Nc1ccc(Br)cc1	·	25	·	·	·
Cc1ccc(O)c(-c2cc(C(=O)Nc3ccc(S(=O)(=O)Nc4nc(C)cc(C)n4)cc3)[nH]n2)c1	4	6	0.8	35*	16
COc1cccc(C2=CC(=O)C(C(C)(C)C)N2C(C)(C)C)c1 (stereo not drawn)	·	5	·	·	·
C#CCNC(=O)C1=C[C@@H](c2ccccc2)C[C@@H](OCc2ccc(CO)cc2)O1	8	-5	0.4	-1	56*
Cc1cc(C)c[n+](CC(=O)c2ccc(NC(=O)c3ccccc3)cc2)c1	17	-5	0.3	4	71*
CCOC(=O)[C@@H]1CSCCS(=O)(=O)N1Cc1ccccc1Br	·	-4	·	·	·
COc1ccccc1N(C)S(=O)(=O)c1ccc(C(=O)NCC2CCCCC2)cc1	·	3	·	·	·
COc1ccc(C2=CC3=C(Br)C(=O)C(C)(OC(=O)c4ccc(Cl)nc4)C(=O)C3=CO2)cc1 (stereo not drawn)	·	28	·	·	·
O=c1oc(-c2ccccc2NS(=O)(=O)c2ccc3ccccc3c2)nc2ccccc12	-13	9	0.7	30*	26
CCc1cccc(C)c1NC(=O)CN(C)Cc1ccc(Br)cc1	8	-3	1	42*	-2
COC(=O)[C@H](Cc1ccccc1)NC(=O)O[C@@H]1C(=O)c2cc(OC)ccc2O[C@H]1c1ccc(OC)c(Br)c1	14	·	0.9	32*	13
COc1cc(CN2CCN(Cc3ccc([N+](=O)[O-])cc3)CC2)c([N+](=O)[O-])cc1OC	12	-7	0.7	15	30
Nn1cc(-c2ccccc2)nc1SCC(=O)N1CCN(S(=O)(=O)c2ccc(Cl)cc2)CC1	3	17	0.5	-6	54*
Nc1c(C(=O)Nc2ccccc2)sc2nc3c(c(-c4ccco4)c12)CCCC3	6	0	0.7	-3	26
SMILES	G6PDH CS	HKDC1 inh	Diaph act CS	Arbovirus anti	Diaphorase inh
COc1ccc(C2NC(=O)NC3=C2CCc2ccccc23)cc1 (stereo not drawn)	18	25	0.3	-16	74*
C=CCn1c(C)cc(C2=NNC(=Nc3ccc(C)cc3)SC2)c1C	2	-8	1	0	1
O=C1Nc2ccccc2C1=NN1CCCCCC1	·	0	·	·	·
CCn1c(C)c(C(C)=O)c(N2CCCC2)nc1=S	-6	2	0.4	2	57*
Cc1ccc(NC(=O)CSc2ccccc2)cc1S(=O)(=O)N1CCCCC1	·	0	·	·	·
COc1ccc(C(CC(=O)Nc2ccccn2)N2Cc3ccccc3C2=O)cc1OC (stereo not drawn)	·	-1	·	·	·
CC(Sc1nc2cc(Cl)ccc2s1)C(=O)Nc1cccc(S(=O)(=O)N2CCOCC2)c1 (stereo not drawn)	8	6	0.3	6	66*
COc1cc(NC(=NS(=O)(=O)c2ccccc2)c2ccccc2)ncn1	·	-7	·	·	·
O=C(NCCN1C(=O)S/C(=C/c2cccnc2)C1=O)C1CC(=O)N(Cc2ccccc2)C1 (stereo not drawn)	8	-9	0.9	30*	10
CCN(CC)CCCN1C(=O)C(O)=C(C(=O)c2ccco2)C1c1cc(OC)ccc1OC (stereo not drawn)	6	·	1	·	2
O=C(c1ccc2c(=O)n3c(nc2c1)CCC3)N1CCCSC1=Nc1ccccc1	·	-8	·	·	·
COc1ccccc1CC(=O)NNC(=O)CN(C)S(=O)(=O)c1ccc(Cl)cc1	·	-3	·	·	·
CCN(CC)Cc1c(O)c(Cl)cc2c3c(c(=O)oc12)CCCC3	7	10	0.8	19	25
Cc1cc(C)n(CCC(=O)N/N=C/c2ccccc2O)n1	17	7	0.9	-21	13
Cc1ccc(NC(=O)c2cc3ccccc3cc2O)cc1	·	5	·	·	·
O=C(CCCl)Nc1nc2c(s1)CCc1ccccc1-2	·	10	·	·	·
NC(=S)N/N=C/c1cccc(O)c1O	66*	12	0.4	-1	60*
O=C(O)CC/C(=C\c1ccc(N2CCCC2)c([N+](=O)[O-])c1)c1nc2ccccc2s1	-2	-12	0.5	54*	48
Clc1ncnc2[nH]ccc12	·	-3	·	·	·
O=C(Oc1ccc(-c2cnc3ccccc3n2)cc1)c1cc([N+](=O)[O-])ccc1Cl	7	6	1	-1	0
CCOC(=O)N1CCN(c2cc(NCCC(=O)O)c3c4c(onc24)-c2ccccc2C3=O)CC1	-6	37*	0.4	6	57*
Cc1ccc(N2C(=O)/C(=C\c3ccc(C(C)C)cc3)N=C2SC2CCOC2=O)cc1 (stereo not drawn)	-15	-5	0.8	39*	22
Cc1cccc(C(=O)N2CCCC(Nc3ccc(C)c(C)c3)C2)n1 (stereo not drawn)	·	3	·	·	·
CCCCCc1ccc(OCCOCCn2c[n+](C)c3ccccc32)c(CCCCC)c1	-4	3	2*	-31	-95
COc1ccccc1C(C#N)c1cccc(Cl)n1 (stereo not drawn)	·	-4	·	·	·
CN(C)C(CNC(=O)c1ccc(C2SCCS2)cc1)c1ccccc1 (stereo not drawn)	·	1	·	·	·
CN=c1scc(-c2cccs2)n1/N=C/c1ccc(O)c(O)c1O	-15	27	0.3	-13	68*
CNc1ccc(Br)cc(C(=O)/C=C/c2ccc(Cl)cc2Cl)c1=O	34	19	0.2	-9	85*
COc1cc2c(cc1OC)-c1cc3ccc4c(c3c[n+]1CC2)OCO4	52*	16	0.9	-1	8

Screening data: PubChem BioAssay, several laboratories
